Key:
[1] = target: T1, Adenosine receptor A1 (Homo sapiens) (UniProt P30542); experiment: Percent change in cAMP content of CHO (Chinese hamster ovary) cells expressing human Adenosine A1 receptor at 10 uM; format: functional, cell-based
T1 sequence (whole entry): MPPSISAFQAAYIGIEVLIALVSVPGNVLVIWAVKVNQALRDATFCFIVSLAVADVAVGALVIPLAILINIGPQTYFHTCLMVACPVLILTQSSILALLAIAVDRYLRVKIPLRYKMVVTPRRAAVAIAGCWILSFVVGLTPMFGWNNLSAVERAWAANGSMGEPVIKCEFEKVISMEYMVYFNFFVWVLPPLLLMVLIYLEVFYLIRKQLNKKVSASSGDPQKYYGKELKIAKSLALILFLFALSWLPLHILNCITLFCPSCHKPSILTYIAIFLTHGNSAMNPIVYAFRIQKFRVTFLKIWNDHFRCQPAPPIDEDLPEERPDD
Procedure, shortened: (§1)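 CHO cells stably expressing human A1 receptor (~8000 fmol/mg protein) were grown in Ham's F-12 with 10% FBS and G-418 for 48 h to confluence. HCl (50 mM final) stopped the reaction, and cAMP was measured by radioimmunoassay. Values are % change versus no-compound control, mean ± SEM of six experiments.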

[2] = target: T1, Adenosine receptor A1 (Homo sapiens); experiment: Percent change in cAMP content of CHO (Chinese hamster ovary) cells expressing human Adenosine A1 receptor at 0.1 uM; format: functional, cell-based; procedure, shortened: as §1
[3] = target: T1, Adenosine receptor A1 (Homo sapiens); experiment: Percent change in cAMP content of CHO (Chinese hamster ovary) cells expressing human Adenosine A1 receptor at 0.01 uM; format: functional, cell-based; procedure, shortened: as §1
[4] = target: T1, Adenosine receptor A1 (Homo sapiens); experiment: Percent change in cAMP content of CHO (Chinese hamster ovary) cells expressing human Adenosine A1 receptor at 1 uM; format: functional, cell-based; procedure, shortened: as §1
[5] = target: Adenosine receptor A2a (Homo sapiens) (UniProt P29274); experiment: Ability to displace the binding of [3H]-ZM 241385, to the ligand binding site of CHO:hA2A (human Adenosine A2A receptor) at concentration of 10 uM
Chain of Adenosine receptor A2a (Homo sapiens) (P29274 whole entry): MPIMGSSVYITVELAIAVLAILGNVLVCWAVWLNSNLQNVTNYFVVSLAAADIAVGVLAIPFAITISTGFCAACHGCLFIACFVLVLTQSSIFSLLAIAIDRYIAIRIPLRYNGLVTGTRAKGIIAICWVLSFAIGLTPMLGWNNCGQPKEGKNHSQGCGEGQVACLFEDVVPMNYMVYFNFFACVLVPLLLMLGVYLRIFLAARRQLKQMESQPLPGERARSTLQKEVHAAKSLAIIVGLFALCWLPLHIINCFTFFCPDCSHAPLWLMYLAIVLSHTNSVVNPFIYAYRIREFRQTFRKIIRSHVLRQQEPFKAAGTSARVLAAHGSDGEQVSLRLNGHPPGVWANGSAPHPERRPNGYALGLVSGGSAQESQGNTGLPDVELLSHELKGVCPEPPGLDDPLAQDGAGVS
Procedure, shortened: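 CHO:hA2A membranes (100 µg protein, ADA-treated) were incubated with 2 nM [3H]ZM 241385 in Tris-HCl with MgCl2, pH 7.4, for 60 min at 4 °C, with compound from DMSO (1% final). Nonspecific binding was taken with 1 µM ZM241385. After filtration, results are % displacement by 10 µM compound, ±STD, n = 3.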

[6] = target: T2, Adenosine receptor A3 (Homo sapiens) (UniProt P0DMS8); experiment: Ability to displace the binding of [3H]-MRE 3008-F20 to the ligand binding site of CHO:hA3 (human Adenosine receptor) at concentration of 10 uM
T2 sequence (whole entry): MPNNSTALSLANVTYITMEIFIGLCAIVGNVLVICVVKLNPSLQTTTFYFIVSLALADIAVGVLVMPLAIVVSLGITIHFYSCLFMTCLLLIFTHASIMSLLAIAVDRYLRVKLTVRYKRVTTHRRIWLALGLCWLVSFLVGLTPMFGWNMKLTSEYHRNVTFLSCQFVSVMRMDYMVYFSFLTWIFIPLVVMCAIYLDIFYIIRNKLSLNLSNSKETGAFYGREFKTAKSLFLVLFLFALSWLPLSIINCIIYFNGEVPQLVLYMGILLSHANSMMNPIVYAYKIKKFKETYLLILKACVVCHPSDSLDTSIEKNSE
Procedure, shortened: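 Assays used 2 nM [3H]MRE 3008F20 on CHO:hA3 membranes (100 µg protein, ADA-treated) for 150 min at 4 °C, in Tris-HCl with MgCl2 and 1 mM EDTA, pH 7.4, with compound from DMSO (1% final). Bound ligand was separated by filtration. Results are % displacement by 10 µM compound, ±STD, n = 3.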

[7] = target: T1, Adenosine receptor A1 (Homo sapiens); experiment: Ability to displace the binding of [3H]DPCPX to the ligand binding site of CHO:hA1 (human Adenosine A1 receptor) at concentration of 10 uM
Procedure, shortened: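 Membranes came from hypotonic lysis of CHO:hA1 cells, a 100 000g pellet and ADA 2 U/mL treatment for 30 min at 37 °C. Membranes (100 µg protein) were incubated with 1 nM [3H]DPCPX in Tris-HCl pH 7.4 for 150 min at 25 °C, with compound added from DMSO (1% final). Nonspecific binding was taken with 1 µM DPCPX, and bound ligand was separated on GF/B filters.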

SMILES | Change [1] | Change [2] | Change [3] | Change [4] | inhibition [5] | inhibition [6] | inhibition [7]
COc1ccc(C(=O)c2c(N)sc(C)c2C)c2ccccc12 | -38% | 3% | 9% | -5% | – | – | –
Nc1sc2c(c1C(=O)c1ccc3ccccc3c1)CCN(Cc1ccccc1F)C2 | -31% | -3% | -3% | -10% | -0% | -0% | 3%
Cc1sc(N)c(C(=O)c2ccc3c(c2)Cc2ccccc2-3)c1C | -19% | -17% | -4% | -10% | – | – | –
Cc1sc(N)c(C(=O)c2cc(C)c3cc(Cl)ccc3c2)c1C | -24% | -0% | -0% | -18% | -0% | -0% | 4%
Cc1sc(N)c(C(=O)c2ccc(C)c3ccccc23)c1C | -51% | -8% | -5% | -32% | – | – | –
Nc1sc2c(c1C(=O)c1ccc3ccccc3c1)CCN(Cc1ccc(Cl)cc1)C2 | -6% | -8% | -6% | -21% | – | – | –
Cc1cc(C(=O)c2c(N)sc3c2CCC3)cc2ccccc12 | -34% | -7% | -0% | -13% | -0% | -0% | 6%
Nc1sc2c(c1C(=O)c1ccc3c(c1)Cc1ccccc1-3)CCC2 | -9% | -15% | -3% | -6% | – | – | –
Nc1sc2c(c1C(=O)c1ccc3ccccc3c1)CCC(c1ccccc1)C2 (configuration not stated) | 33% | 5% | -8% | 31% | – | – | –
COc1ccc(C2SCc3c(sc(N)c3C(=O)c3cccc4ccccc34)S2)cc1 (configuration not stated) | 6% | 16% | 18% | 4% | – | – | –
Cc1cc(C(=O)c2c(N)sc3c2CCN(Cc2ccccc2)C3)cc2ccccc12 | -16% | 2% | -0% | -0% | – | – | –
Cc1ccc(C(=O)c2c(N)sc3c2CCC3)c2ccccc12 | -48% | 4% | 9% | -17% | – | – | –
Cc1ccc(C(=O)c2c(N)sc3c2CCCC3)c2ccccc12 | -45% | 13% | 17% | -21% | – | – | –
Cc1sc(N)c(C(=O)c2cc(C)c3ccccc3c2)c1C | -22% | -3% | 4% | -9% | – | – | –
Cc1cc(C(=O)c2c(N)sc3c2CCC3)cc2ccc(Cl)cc12 | -17% | -14% | 4% | -6% | – | – | –
Cc1sc(N)c(C(=O)c2ccc3ccccc3c2)c1C | -28% | -4% | -1% | -8% | -0% | -0% | -0%
Nc1sc2c(c1C(=O)c1ccc3c(c1)Cc1ccccc1-3)CCN(Cc1ccccc1)C2 | -1% | -7% | 4% | 8% | – | – | –
Nc1sc2c(c1C(=O)c1ccc3ccccc3c1)CCN(Cc1ccc([N+](=O)[O-])cc1)C2 | 26% | 12% | 8% | 26% | – | – | –
COc1ccc(C(=O)c2c(N)sc3c2CCC3)c2ccccc12 | -35% | -3% | -6% | -8% | -0% | 57% | 19%
Nc1sc2c(c1C(=O)c1ccc3ccccc3c1)CCN(Cc1ccccc1)C2 | -60% | -12% | -11% | -18% | -0% | 22% | 2.5%
Nc1sc2c(c1C(=O)c1ccc3ccccc3c1)CCN(Cc1cccc(Cl)c1)C2 | -3% | -12% | 9% | 7% | – | – | –

SMILES | Change [1] | Change [2] | Change [3] | Change [4] | inhibition [5] | inhibition [6] | inhibition [7]
Cc1ccc(C(=O)c2c(N)sc3c2CCN(Cc2ccccc2)C3)c2ccccc12 | -34% | -7% | -0% | -13% | – | – | –
COc1ccc(CN2CCc3c(sc(N)c3C(=O)c3ccc4ccccc4c3)C2)c(OC)c1OC | 5% | -1% | -3% | -10% | – | – | –
Cc1cc(C(=O)c2c(N)sc3c2CCCC3)cc2ccccc12 | -20% | -9% | -7% | -8% | – | – | –
Nc1sc2c(c1C(=O)c1ccc3ccccc3c1)CCC(Cc1ccccc1)C2 (configuration not stated) | 28% | 10% | 7% | -9% | – | – | –
Nc1sc2c(c1C(=O)c1ccc(Cl)c3ccccc13)CCN(Cc1ccccc1)C2 | -21% | -1% | 3% | -7% | – | – | –
Nc1sc2c(c1C(=O)c1ccc(Br)c3ccccc13)CCN(Cc1ccccc1)C2 | -42% | -5% | 18% | -12% | – | – | –
Nc1sc2c(c1C(=O)c1ccc3c(c1)Cc1ccccc1-3)CCCC2 | 3% | 6% | 7% | 7% | – | – | –
Nc1sc2c(c1C(=O)c1cccc3ccccc13)CCC(Cc1ccccc1)C2 (configuration not stated) | -21% | -7% | -8% | -14% | – | – | –
COc1ccc(C(=O)c2c(N)sc3c2CCN(Cc2ccccc2)C3)c2ccccc12 | -12% | 11% | -0% | 3% | – | – | –
COc1ccc(C(=O)c2c(N)sc3c2CCCC3)c2ccccc12 | -17% | 5% | 5% | -3% | – | – | –
Cc1cc(C(=O)c2c(N)sc3c2CCCC3)cc2ccc(Cl)cc12 | -13% | 1% | -0% | -11% | – | – | –
Cc1cc(C(=O)c2c(N)sc3c2CCN(Cc2ccccc2)C3)cc2ccc(Cl)cc12 | -9% | 1% | -1% | -5% | – | – | –
Cc1sc(N)c(C(=O)c2ccc(I)c3ccccc23)c1C | -63% | -3% | -5% | -19% | – | – | –
Nc1sc2c(c1C(=O)c1ccc(I)c3ccccc13)CCN(Cc1ccccc1)C2 | -13% | 1% | -6% | -6% | – | – | –
Cc1sc(N)c(C(=O)c2ccc(Cl)c3ccccc23)c1C | -56% | -18% | 12% | -47% | – | – | –
Cc1sc(N)c(C(=O)c2ccc(Br)c3ccccc23)c1C | -60% | -1% | -8% | -2% | – | – | –
Nc1sc2c(c1C(=O)c1cccc3ccccc13)CCN(Cc1ccccc1)C2 | 19% | -7% | -21% | -25% | – | – | –
Nc1sc2c(c1C(=O)c1ccc3ccccc3c1)CCN(Cc1cccnc1)C2 | 56% | -12% | -8% | 41% | – | – | –
Nc1sc2c(c1C(=O)c1ccc3ccccc3c1)CCN(Cc1ccc(F)cc1)C2 | -8% | -9% | -11% | -2% | – | – | –
Nc1sc2c(c1C(=O)c1ccc3ccccc3c1)CCN(Cc1ccccc1Cl)C2 | -17% | -20% | -10% | -10% | – | – | –

Source: ChEMBL document CHEMBL1145774, “Synthesis and biological effects of novel 2-amino-3-naphthoylthiophenes as allosteric enhancers of the A1 adenosine receptor” (J Med Chem, 2003)
